Source: ChEMBL document CHEMBL5712892, “EZH1 and EZH2 promote skeletal growth by repressing inhibitors of chondrocyte proliferation and hypertrophy” (Nat Commun, 2016)
The source made the active and inactive calls. The calls are words filed in the database; no cut-off is given here.

Legend:
EZH1/2 (Mus musculus) [1] = target: T1, EZH1/2 (Mus musculus) (UniProt Q61188+P70351); experiment: Inhibition of Ezh1/2 in wild-type C57BL/6 mouse isolated primary chondrocyte pellets assessed as increase in Igfbp3 expression at 2 uM by RT-PCR analysis; assay type: cell-based
Summary of the method: (§1)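 Pellets of 2.4×10^5 primary chondrocytes from 1-week-old wild-type mice (400 g, 10 min) were cultured up to 4 weeks, switched to 0.1% FBS medium after 16 h. DMSO or UNC1999 (2 µM final) was added at 16 h and refreshed every other day. Col10a1, Ihh, Igfbp3 and Igfbp5 mRNA were measured by real-time RT-PCR at several time points; two-way ANOVA, N = 6.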

EZH1/2 (Mus musculus) [2] = target: T1, EZH1/2 (Mus musculus); experiment: Inhibition of Ezh1/2 in wild-type C57BL/6 mouse isolated primary chondrocyte pellets assessed as reduction in H3K27me3 level at 2 uM measured after 1 week by immunohistological staining based assay; assay type: cell-based; details: time 1.0 weeks
Summary of the method: (§2)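 Chondrocyte pellets (2.4×10^5 cells, from 1-week-old wild-type mice) were kept in 0.1% FBS medium with DMSO or 2 µM UNC1999 from 16 h, refreshed every other day, for 1 week. Sections were immunostained for H3K27me2 or H3K27me3 (1:1,000, proteinase K retrieval, DAB).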

EZH1/2 (Mus musculus) [3] = target: T1, EZH1/2 (Mus musculus); experiment: Inhibition of Ezh1/2 in wild-type C57BL/6 mouse isolated primary chondrocyte pellets assessed as reduction in Ihh expression at 2 uM by RT-PCR analysis; assay type: cell-based; summary of the method: as §1
EZH1/2 (Mus musculus) [4] = target: T1, EZH1/2 (Mus musculus); experiment: Inhibition of Ezh1/2 in wild-type C57BL/6 mouse isolated primary chondrocytes assessed as reduction in cell proliferation at 2 uM by [3H]thymidine based liquid scintillation counting analysis; details: Primary chondrocyte
Summary of the method: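 Monolayer primary chondrocytes (2×10^5 per well) from 1-week-old wild-type mice were treated with DMSO or 2 µM UNC1999 from 16 h after plating. At 24 h after plating they were labelled with 1 µCi 3H-thymidine for 16 h, washed and collagenase-detached. Radioactivity was read by liquid scintillation counting; N = 6.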

EZH1/2 (Mus musculus) [5] = target: T1, EZH1/2 (Mus musculus); experiment: Inhibition of Ezh1/2 in wild-type C57BL/6 mouse isolated primary chondrocyte pellets assessed as reduction in H3K27me2 level at 2 uM measured after 1 week by immunohistological staining based assay; assay type: cell-based; details: time 1.0 weeks; summary of the method: as §2
EZH1/2 (Mus musculus) [6] = target: T1, EZH1/2 (Mus musculus); experiment: Inhibition of Ezh1/2 in wild-type C57BL/6 mouse fetal metatarsal bone assessed as increase in Igfbp3 expression at 2 uM by immunostaining assay; assay type: tissue-based
EZH1/2 (Mus musculus) [7] = target: T1, EZH1/2 (Mus musculus); experiment: Inhibition of Ezh1/2 in wild-type C57BL/6 mouse isolated primary chondrocyte pellets assessed as reduction in cell hypertrophy at 2 uM measured after 1 week by alcian blue staining based assay; details: time 1.0 weeks
Summary of the method: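 Wild-type chondrocyte pellets were cultured in 0.1% FBS medium with DMSO or 2 µM UNC1999 (from 16 h, refreshed every other day). Alcian blue-stained histological sections were examined for cell size at different time points, including 1 week.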

EZH1/2 (Mus musculus) [8] = target: T1, EZH1/2 (Mus musculus); experiment: Inhibition of Ezh1/2 in wild-type C57BL/6 mouse isolated primary chondrocytes transfected with Cdkn2b SiRNA assessed as reduction in cell proliferation at 2 uM measured after 24 hrs by [3H]thymidine based liquid scintillation counting analysis; details: Primary chondrocyte
Summary of the method: (§3)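 Primary chondrocytes (1×10^5 per well) from 1-week-old wild-type mice were hyaluronidase-treated (5 U ml-1, 6 h) at 40 h. They were then transfected with 40 pmol siRNA against Cdkn2a and/or Cdkn2b, or scrambled control, using Lipofectamine 2000. DMSO or 2 µM UNC1999 was added 16 h post-transfection. Proliferation was measured 24 h later by 3H-thymidine uptake and scintillation counting; N = 6.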

EZH1/2 (Mus musculus) [9] = target: T1, EZH1/2 (Mus musculus); experiment: Inhibition of Ezh1/2 in wild-type C57BL/6 mouse isolated primary chondrocytes assessed as increase in Cdkn2b expression at 2 uM by RT-PCR analysis; assay type: cell-based; details: Primary chondrocyte
Summary of the method: (§4)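 Monolayer primary chondrocytes from 1-week-old wild-type mice received DMSO or UNC1999 (2 µM final) 16 h after plating. RNA was extracted and Cdkn2a and Cdkn2b mRNA quantified by real-time RT-PCR; N = 6.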

EZH1/2 (Mus musculus) [10] = target: T1, EZH1/2 (Mus musculus); experiment: Inhibition of Ezh1/2 in wild-type C57BL/6 mouse fetal metatarsal bone assessed as reduction in hypertrophic cell size at 2 uM; assay type: tissue-based
Summary of the method: (§5)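 Fetal metatarsals (middle three) from E18 wild-type C57BL/6 mice cultured 3 days at 37 °C, 5% CO2 in α-MEM with 0.2% BSA, 0.1 mM β-glycerophosphate, 50 µg ml-1 ascorbic acid. DMSO or UNC1999 (2 µM), ± Igf1 100 ng ml-1, Igfbp3 50 nM or Igfbp5 50 nM, added at start and refreshed day 2. Hypertrophic cell heights averaged within a 100×100 µm area at HZ centre; N = 6.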

EZH1/2 (Mus musculus) [11] = target: T1, EZH1/2 (Mus musculus); experiment: Inhibition of Ezh1/2 in wild-type C57BL/6 mouse isolated primary chondrocyte pellets assessed as increase in Igfbp5 expression at 2 uM by RT-PCR analysis; assay type: cell-based; summary of the method: as §1
EZH1/2 (Mus musculus) [12] = target: T1, EZH1/2 (Mus musculus); experiment: Inhibition of Ezh1/2 in wild-type C57BL/6 mouse isolated primary chondrocyte pellets assessed as reduction in Col10a1 expression at 2 uM by RT-PCR analysis; assay type: cell-based; summary of the method: as §1
EZH1/2 (Mus musculus) [13] = target: T1, EZH1/2 (Mus musculus); experiment: Inhibition of Ezh1/2 in Igfbp3-treated wild-type C57BL/6 mouse fetal metatarsal bone assessed as reduction in hypertrophic cell size at 2 uM; assay type: tissue-based; summary of the method: as §5
EZH1/2 (Mus musculus) [14] = target: T1, EZH1/2 (Mus musculus); experiment: Inhibition of Ezh1/2 in wild-type C57BL/6 mouse fetal metatarsal bone assessed as reduction in H3K27me3 expression at 2 microM by immunohistochemical analysis; assay type: tissue-based
Summary of the method: (§6)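 E18 wild-type C57BL/6 metatarsals cultured 3 days with DMSO or 2 µM UNC1999, added at start and refreshed day 2. Paraffin sections were proteinase K retrieved (100 µg ml-1, 30 min, room temperature) and peroxidase blocked. They were immunostained with anti-H3K27me2 or anti-H3K27me3 (1:1,000) by ABC/DAB.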

EZH1/2 (Mus musculus) [15] = target: T1, EZH1/2 (Mus musculus); experiment: Inhibition of Ezh1/2 in wild-type C57BL/6 mouse isolated primary chondrocyte monolayer culture assessed as increase in Igfbp5 expression at 2 uM by immunostaining analysis; assay type: cell-based
EZH1/2 (Mus musculus) [16] = target: T1, EZH1/2 (Mus musculus); experiment: Inhibition of Ezh1/2 in Igf1-treated wild-type C57BL/6 mouse fetal metatarsal bone assessed as reduction in hypertrophic cell size at 2 uM; assay type: tissue-based; summary of the method: as §5
EZH1/2 (Mus musculus) [17] = target: T1, EZH1/2 (Mus musculus); experiment: Inhibition of Ezh1/2 in Igfbp5-treated wild-type C57BL/6 mouse fetal metatarsal bone assessed as reduction in hypertrophic cell size at 2 uM; assay type: tissue-based; summary of the method: as §5
EZH1/2 (Mus musculus) [18] = target: T1, EZH1/2 (Mus musculus); experiment: Inhibition of Ezh1/2 in wild-type C57BL/6 mouse isolated primary chondrocytes assessed as increase in Cdkn2a expression at 2 uM by RT-PCR analysis; assay type: cell-based; details: Primary chondrocyte; summary of the method: as §4
EZH1/2 (Mus musculus) [19] = target: T1, EZH1/2 (Mus musculus); experiment: Inhibition of Ezh1/2 in wild-type C57BL/6 mouse fetal metatarsal bone assessed as increase in Igfbp5 expression at 2 uM by immunostaining assay; assay type: tissue-based
EZH1/2 (Mus musculus) [20] = target: T1, EZH1/2 (Mus musculus); experiment: Inhibition of Ezh1/2 in wild-type C57BL/6 mouse isolated primary chondrocyte monolayer culture assessed as increase in Igfbp3 expression at 2 uM by immunostaining analysis; assay type: cell-based
EZH1/2 (Mus musculus) [21] = target: T1, EZH1/2 (Mus musculus); experiment: Inhibition of Ezh1/2 in wild-type C57BL/6 mouse isolated primary chondrocytes transfected with Cdkn2a SiRNA assessed as reduction in cell proliferation at 2 uM measured after 24 hrs by [3H]thymidine based liquid scintillation counting analysis; details: Primary chondrocyte; summary of the method: as §3
EZH1/2 (Mus musculus) [22] = target: T1, EZH1/2 (Mus musculus); experiment: Inhibition of Ezh1/2 in wild-type C57BL/6 mouse fetal metatarsal bone assessed as reduction in H3K27me2 expression at 2 microM by immunohistochemical analysis; assay type: tissue-based; summary of the method: as §6

inhibition (EZH1/2 (Mus musculus) [1]): inactive
inhibition (EZH1/2 (Mus musculus) [2]): Active
inhibition (EZH1/2 (Mus musculus) [3]): Active
inhibition (EZH1/2 (Mus musculus) [4]): Active
inhibition (EZH1/2 (Mus musculus) [5]): Active
inhibition (EZH1/2 (Mus musculus) [6]): Active
inhibition (EZH1/2 (Mus musculus) [8]): inactive
inhibition (EZH1/2 (Mus musculus) [9]): Active
inhibition (EZH1/2 (Mus musculus) [11]): Active
inhibition (EZH1/2 (Mus musculus) [12]): Active
inhibition (EZH1/2 (Mus musculus) [14]): Active
inhibition (EZH1/2 (Mus musculus) [15]): inactive
inhibition (EZH1/2 (Mus musculus) [18]): Active
inhibition (EZH1/2 (Mus musculus) [19]): Active
inhibition (EZH1/2 (Mus musculus) [20]): Active
inhibition (EZH1/2 (Mus musculus) [21]): inactive
inhibition (EZH1/2 (Mus musculus) [22]): Active
Structure (SMILES): CCCc1cc(C)[nH]c(=O)c1CNC(=O)c1cc(-c2ccc(N3CCN(C(C)C)CC3)nc2)cc2c1cnn2C(C)C
inhibition (EZH1/2 (Mus musculus) [7]): Active
inhibition (EZH1/2 (Mus musculus) [10]): Active
inhibition (EZH1/2 (Mus musculus) [13]): Active
inhibition (EZH1/2 (Mus musculus) [16]): inactive
inhibition (EZH1/2 (Mus musculus) [17]): Active
